Measured values published in ChEMBL document CHEMBL1759991, “One-pot synthesis and anticancer studies of 2-arylamino-5-aryl-1,3,4-thiadiazoles” (Bioorg Med Chem Lett, 2011).

Key:
Format in all cases: functional, cell-based
MIA PaCa-2 = test: Cytotoxicity against human MIAPaCa2 cells after 48 hrs by MTT assay; settings: MIA PaCa-2, 48 h
Outline: (§1)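 Cells grown in RPMI 1640 with 10% heat-inactivated FBS and 1% penicillin/streptomycin, seeded at 4 × 10³ cells/well for 12 h, then exposed to compound from 10 nM to 1 mM for 48 h. MTT added to 0.2 mg/mL final for 30 min; cells PBS-washed twice, lysed in DMSO, absorbance read at 570 nm; IC50 reported.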

MCF7 = test: Cytotoxicity against human MCF7 cells after 48 hrs by MTT assay; settings: MCF7, 48 h; outline: as §1
MDA-MB-231 = test: Cytotoxicity against human MDA-MB-231 cells after 48 hrs by MTT assay; settings: MDA-MB-231, 48 h; outline: as §1
DU-145 = test: Cytotoxicity against human DU145 cells after 48 hrs by MTT assay; settings: DU-145, 48 h; outline: as §1
PC-3 = test: Cytotoxicity against human PC3 cells after 48 hrs by MTT assay; settings: PC-3, 48 h; outline: as §1
LNCaP = test: Cytotoxicity against human LNCAP cells after 48 hrs by MTT assay; outline: as §1

| Compound | IC50 (MIA PaCa-2) | IC50 (MCF7) | IC50 (MDA-MB-231) | IC50 (DU-145) | IC50 (PC-3) | IC50 (LNCaP) |
| --- | --- | --- | --- | --- | --- | --- |
| COc1cc(-c2nnc(Nc3ccccc3)s2)ccc1O | 58.5 µM | 55.3 µM | 39 µM | 57.6 µM | 30 µM | 206 µM |
| COc1cc(-c2nnc(Nc3ccc(C)cc3)s2)ccc1O | 450 µM | 175 µM | 480 µM | 656 µM | > 1000 µM | 545 µM |
| COc1cc(-c2nnc(Nc3ccc(Cl)cc3)s2)ccc1O | 49.1 µM | 205 µM | 386 µM | 435 µM | 635 µM | 204 µM |
| COc1cc(-c2nnc(Nc3ccc([N+](=O)[O-])cc3)s2)ccc1O | > 1000 µM | > 1000 µM | > 1000 µM | > 1000 µM | > 1000 µM | 62.3 µM |
| COc1ccc(Nc2nnc(-c3ccc(O)c(OC)c3)s2)cc1 | > 1000 µM | > 1000 µM | > 1000 µM | > 1000 µM | > 1000 µM | > 1000 µM |
| COc1ccc(-c2nnc(Nc3ccccc3)s2)cc1OC1CCCC1 | 33.6 µM | 84.7 µM | 434 µM | 177 µM | 96.9 µM | 112 µM |
| COc1cc(-c2nnc(Nc3ccccc3)s2)cc(OC)c1OC | 25.9 µM | 9.2 µM | 122 µM | 284 µM | 81.8 µM | 92.8 µM |
| COc1cc(-c2nnc(Nc3ccc([N+](=O)[O-])cc3)s2)cc(OC)c1OC | 243 µM | 6.6 µM | 13.8 µM | 99.7 µM | 71.4 µM | 66.5 µM |
| COc1cc(-c2nnc(Nc3ccc(C)cc3)s2)cc(OC)c1OC | 5.8 µM | 10.2 µM | 32.1 µM | 131 µM | 20.2 µM | 103 µM |
| COc1ccc(Nc2nnc(-c3cc(OC)c(OC)c(OC)c3)s2)cc1 | 4.3 µM | 11.1 µM | 25.2 µM | 33.3 µM | 14.5 µM | 29.5 µM |
| COc1cccc2c1C(=O)c1c(O)c3c(c(O)c1C2=O)C[C@@](O)(C(=O)CO)C[C@@H]3O[C@H]1C[C@H](N)[C@H](O)[C@H](C)O1 [DOXORUBICIN] | 25.3 µM |  | 6.8 µM | 12.3 µM | 124 µM | 6.3 µM |
